Laboratory results reported in ChEMBL document CHEMBL1275434, “In vitro evaluation of CBR-2092, a novel rifamycin-quinolone hybrid antibiotic: studies of the mode of action in Staphylococcus aureus” (Antimicrob Agents Chemother, 2008).
≈ marks a conversion by molar mass, not a printed value.

Key:
Staphylococcus aureus [1] = experiment: Antimicrobial activity against Staphylococcus aureus CB370 harboring rifampin-resistant rpoB H481Y mutant gene by broth microdilution method; type: functional
How it was run: (§1)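 CLSI broth microdilution MIC in cation-adjusted Mueller-Hinton (MHII) broth supplemented with 0.002% (vol/vol) polysorbate 80, included to limit compound loss to plastic surfaces.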

Staphylococcus aureus [2] = experiment: Antimicrobial activity against Staphylococcus aureus CB809 harboring rpoB H481Y and parC S80F mutant genes by broth microdilution method
[3] = system: DNA gyrase subunit A (Staphylococcus aureus), P20831 [S84L]; experiment: Activity at Staphylococcus aureus wild-type GyrA S84L mutant
Staphylococcus aureus [4] = experiment: Activity at Staphylococcus aureus wild-type DNA topoisomerase 4 subunit ParC
How it was run: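 Recombinant S. aureus topoisomerase IV (wild-type ParC with ParE; specific activity 25 to 30 U per μg). Stopped with SDS/proteinase K. Linear DNA quantified on gel; CC50 is the mean of two or more assays.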

Staphylococcus aureus [5] = experiment: Activity at Staphylococcus aureus DNA topoisomerase 4 subunit ParC S80F mutant
Staphylococcus aureus [6] = experiment: Antimicrobial activity against Staphylococcus aureus CB811 harboring quinolone-resistant gyrA S84L mutant gene by broth microdilution method; type: functional; how it was run: as §1
Staphylococcus aureus [7] = experiment: Antimicrobial activity against Staphylococcus aureus CB815 harboring rpoB H481Y, gyrA S84L and parC S80F mutant genes by broth microdilution method
Staphylococcus aureus [8] = experiment: Antimicrobial activity against Staphylococcus aureus CB814 harboring fluoroquinolone-resistant gyrA S84L and parC S80F mutant genes by broth microdilution method; type: functional; how it was run: as §1
Staphylococcus aureus [9] = experiment: Antimicrobial activity against Staphylococcus aureus CB812 harboring rpo B H481Y and gyrA S84L mutant genes by broth microdilution method; type: functional; how it was run: as §1
Staphylococcus aureus [10] = experiment: Antimicrobial activity against Staphylococcus aureus CB190 by broth microdilution method; type: functional
Staphylococcus aureus [11] = experiment: Antimicrobial activity against Staphylococcus aureus CB808 harboring quinolone-resistant parC S80F mutant gene by broth microdilution method; type: functional; how it was run: as §1
Staphylococcus aureus [12] = experiment: Activity at Staphylococcus aureus wild-type GyrA
How it was run: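 Recombinant S. aureus gyrase (wild-type GyrA with His-tagged GyrB; 250 U per μg). SDS/proteinase K stop. Gel quantitation of linear cleavage product gave CC50, the mean of two or more assays.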

COc1c(N2CCNC(C)C2)c(F)cc2c(=O)c(C(=O)O)cn(C3CC3)c12 (configuration not stated) [GATIFLOXACIN] gave an MIC (Staphylococcus aureus [1]) of 0.06 µg/mL (≈ 0.16 µM), an MIC (Staphylococcus aureus [2]) of 0.25 µg/mL (≈ 0.666 µM) and a CC50 [3] of 18 µM. It also gave a CC50 (Staphylococcus aureus [4]) of 0.22 µM, a CC50 (Staphylococcus aureus [5]) of 13 µM and an MIC (Staphylococcus aureus [6]) of 0.12 µg/mL (≈ 0.32 µM). The MIC (Staphylococcus aureus [7]) was 8 µg/mL (≈ 21.3 µM), the MIC (Staphylococcus aureus [8]) was 8 µg/mL (≈ 21.3 µM) and the MIC (Staphylococcus aureus [9]) was 0.12 µg/mL (≈ 0.32 µM). It also gave an MIC (Staphylococcus aureus [10]) of 0.06 µg/mL (≈ 0.16 µM), an MIC (Staphylococcus aureus [11]) of 0.25 µg/mL (≈ 0.666 µM) and a CC50 (Staphylococcus aureus [12]) of 0.7 µM.
